Consider five compounds from paper PMC6957770 (Biochemical Journal, 2020).

Broadly, the stoichiometry N is the number of molecules, sites or subunits per partner or assembly.

Several values for one entry are separate records, joined by “and”; a condition that tells them apart may be missing. Equal entries are not always repeated. Entries after “also recorded” stand apart in the source; their conditions may differ. Where two headings read alike, the source gives them in different places.

One assay concerns the target T1, PilBN (Chloracidobacterium thermophilum, UniProt G2LDI3).
T1 sequence (G2LDI3 1-146): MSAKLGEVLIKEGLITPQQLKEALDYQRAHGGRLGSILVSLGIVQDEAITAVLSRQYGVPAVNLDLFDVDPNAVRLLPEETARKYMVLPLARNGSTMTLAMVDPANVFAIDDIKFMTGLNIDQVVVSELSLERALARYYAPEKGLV
The experiment in a line: ITC ligand binding to PilBN. Particulars: for binding detected by ITC: 30 μM PilBN, Supplementary Figure S4A,B. Summed up:
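ITC at 25 °C, 300 rpm stirring. His-tagged PilBN (expressed in E. coli BL21(DE3)) was purified by Ni-NTA and size exclusion, dialysed into activity buffer, and set at 30 μM final in the cell. Syringe held 0.5 mM cdG, given as one 0.4 μl and 29 × 1 μl injections 150 s apart. Buffer-only heats were subtracted. Fit used a single-set-of-identical-sites model; ≥3 independent runs.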

Assay [1] addresses T2, Full-length PilB (CtPilB) (Chloracidobacterium thermophilum, UniProt G2LDI3).
T2 sequence (G2LDI3 1-614): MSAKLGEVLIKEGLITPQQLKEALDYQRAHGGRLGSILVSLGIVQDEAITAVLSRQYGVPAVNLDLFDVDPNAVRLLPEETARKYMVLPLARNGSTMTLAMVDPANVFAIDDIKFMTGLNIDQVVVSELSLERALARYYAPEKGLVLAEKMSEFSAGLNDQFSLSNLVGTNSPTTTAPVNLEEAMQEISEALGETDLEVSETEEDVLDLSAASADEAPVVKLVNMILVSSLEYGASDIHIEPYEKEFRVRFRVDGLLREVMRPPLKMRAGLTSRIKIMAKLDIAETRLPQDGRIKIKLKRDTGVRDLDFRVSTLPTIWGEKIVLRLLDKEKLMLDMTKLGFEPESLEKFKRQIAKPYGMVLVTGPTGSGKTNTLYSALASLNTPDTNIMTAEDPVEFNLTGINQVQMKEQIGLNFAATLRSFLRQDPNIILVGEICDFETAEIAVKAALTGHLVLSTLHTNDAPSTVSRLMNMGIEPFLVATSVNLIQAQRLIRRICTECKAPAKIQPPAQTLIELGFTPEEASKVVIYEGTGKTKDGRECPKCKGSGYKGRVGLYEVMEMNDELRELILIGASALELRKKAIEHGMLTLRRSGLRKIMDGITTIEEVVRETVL
The experiment in a line: ITC ligand binding to full-length PilB with or without effector. To be noted: for N, number of ligand binding sites per protein: per PilB hexamer. The gist of the method: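 ITC at 25 °C using full-length hexameric PilB (expressed in E. coli XL1-Blue; Ni-NTA/SEC) dialysed into activity buffer. cdG runs: 5.3 μM protein, 0.5 mM cdG, one 0.4 μl then 29 × 1 μl injections, 150 s apart. ATPγS/ADP runs: 15 μM protein, 1 mM titrant, one 0.4 μl then 39 × 1 μl injections, 120 s apart. Optional effector pre-incubation: 15 min on ice (cdG 100 μM; ATPγS/ADP 50 μM). Buffer-only heats subtracted; single-site fit.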

For a further assay, the target named is T3, PilBΔN (Chloracidobacterium thermophilum, UniProt G2LDI3).
T3 sequence (G2LDI3 140-614): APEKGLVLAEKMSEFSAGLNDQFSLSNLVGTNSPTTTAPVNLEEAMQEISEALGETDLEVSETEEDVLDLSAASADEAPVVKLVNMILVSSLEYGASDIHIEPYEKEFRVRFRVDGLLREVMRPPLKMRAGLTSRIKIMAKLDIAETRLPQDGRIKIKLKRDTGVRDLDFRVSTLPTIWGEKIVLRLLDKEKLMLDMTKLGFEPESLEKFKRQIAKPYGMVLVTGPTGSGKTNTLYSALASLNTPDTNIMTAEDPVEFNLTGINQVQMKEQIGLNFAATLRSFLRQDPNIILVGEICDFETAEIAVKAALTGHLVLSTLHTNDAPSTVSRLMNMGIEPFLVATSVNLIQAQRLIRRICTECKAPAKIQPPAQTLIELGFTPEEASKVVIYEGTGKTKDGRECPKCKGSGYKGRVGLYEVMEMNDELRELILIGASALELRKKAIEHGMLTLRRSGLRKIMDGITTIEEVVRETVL
Description: ITC ligand binding to PilBΔN. To be noted: for ΔG / ΔH / N, number of ligand binding sites per protein: ITC; for ΔG / ΔH: 25 °C; for N, number of ligand binding sites per protein: per PilBΔN hexamer.

Another assay has as its system VcMshE. Particulars: in vitro; cited from earlier work.
Assay [2] has as its system full-length CtPilB ATPase. The experiment in a line: Malachite green-based ATPase assay of full-length CtPilB in the presence of cdG. In kind it is biochemical, Chloracidobacterium thermophilum. The gist of the method:
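Full-length PilB (75 nM) ATPase was read by malachite green phosphate endpoint after 15 min at 54 °C in activity buffer, with cdG at 0, 2 or 200 μM. Kinetic runs used 0.5 and 1.0 mM ATP with or without cdG. No-protein ATP blanks served as controls.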

Assay [3] concerns the target PilBΔN (truncated CtPilB without the first 139 residues) (Chloracidobacterium thermophilum). Description: SEC. In general terms: SEC sorts molecules by how far they enter the pores of the column.

Turning to `Nc1ncnc2c1ncn2[C@@H]1O[C@H](COP(=O)(O)OP(=O)(O)O)[C@@H](O)[C@H]1O` [ADP], the “binding detected by ITC” value on PilBN is “no detectable binding; also recorded: without detectable binding”. Moreover, the ΔG was -7.3 kcal/mol in assay [1] (ITC, 25 °C, no effector); -6.9 kcal/mol in assay [1] (effector cdG 100 μM); -7.0 kcal/mol on PilBΔN (no effector). Also, the ΔH was -15.4 kcal/mol and -15.4 ± 1.0 kcal/mol in assay [1] (ITC, 25 °C, no effector); -46.2 kcal/mol and -46.2 ± 1.6 kcal/mol in assay [1] (effector cdG 100 μM); -16.2 kcal/mol and -16.2 ± 0.4 kcal/mol on PilBΔN (no effector). The “N, number of ligand binding sites per protein” value (“N, number … per protein” below) in assay [1] (ITC, no effector) came to 2.20±0.02; in assay [1] (effector cdG 100 μM), 1.79±0.06; on PilBΔN (no effector) it was 2.20±0.03. In assay [1] (read-out: apparent dissociation constant KD, ITC, 25 °C, no effector, 15 μM PilB), the Kd was found to be 4.3 ± 1 µM.

With `Nc1ncnc2c1ncn2[C@@H]1O[C@H](COP(=O)(O)OP(=O)(O)OP(=O)(O)O)[C@@H](O)[C@H]1O` [ATP], the “N, stoichiometry per PilB hexamer” value in assay [1] (ITC with ATP, hydrolysis interferes) was 2.

In the case of `Nc1ncnc2c1ncn2[C@@H]1O[C@H](CO[P@](=O)(O)O[P@](=O)(O)O[P@@](=O)(O)S)[C@@H](O)[C@H]1O` [ATPγS], the “binding detected by ITC” value on PilBN was “no detectable binding; also recorded: without detectable binding”. Also, the ΔG is -7.4 kcal/mol in assay [1] (ITC, 25 °C, no effector); -7.4 kcal/mol in assay [1] (effector cdG 100 μM); -7.2 kcal/mol at PilBΔN (no effector). Further, the ΔH in assay [1] (ITC, 25 °C, no effector) is -10.3 ± 0.3 kcal/mol; in assay [1] (effector cdG 100 μM), -10.3 ± 0.3 kcal/mol; at PilBΔN (no effector), -11.5 kcal/mol and -11.5 ± 0.6 kcal/mol. Besides, the “N, number … per protein” value was 2.8 and 2.8±0.06 in assay [1] (ITC, no effector); 2.91±0.04 in assay [1] (effector cdG 100 μM); 2.42±0.07 at PilBΔN (no effector). Besides, the Kd in assay [1] (apparent dissociation constant KD, ITC, 25 °C, no effector, 15 μM PilB) stood at 3.8 ± 0.5 µM; on PilBΔN, 5.2 ± 0.7 µM. In addition, at PilBΔN (PilBΔN versus full-length PilB, no effector), the “KD for PilBΔN higher than KD for full-length PilB” value is roughly 40%.

With `Nc1nc2c(ncn2[C@@H]2O[C@@H]3COP(=O)(O)O[C@H]4[C@@H](O)[C@H](n5cnc6c(=O)[nH]c(N)nc65)O[C@@H]4COP(=O)(O)O[C@H]3[C@H]2O)c(=O)[nH]1` [cdG, cyclic-di-GMP], the Kd was found to be 0.107 ± 0.014 µM at PilBN and 0.053 ± 0.01 µM in assay [1] (apparent dissociation constant KD, ITC, 25 °C, no effector, 5.3 μM PilB). Also, the ΔG was -9.5 kcal/mol on PilBN (ITC, 25 °C, no effector) and -10.6 kcal/mol in assay [1] (effector ADP 50 μM). For the same compound, the ΔH on PilBN (ITC, 25 °C, no effector) is -7.4 ± 0.5 kcal/mol; in assay [1] (ITC, 25 °C, no effector), -14.5 kcal/mol and -14.5 ± 0.13 kcal/mol; in assay [1] (effector ADP 50 μM), -12.0 ± 0.09 kcal/mol; in assay [1] (effector ATPγS 50 μM) it was -14.0 ± 0.3 kcal/mol. Also, the “−TΔS” value on PilBN (ITC, 25 °C, no effector) was -2.1 kcal/mol. In addition, the “N, number … per protein” value on PilBN (ITC, no effector, PilBN monomer) was found to be 1.09±0.03; in assay [1] (ITC, no effector), 5.83±0.01; in assay [1] (effector ADP 50 μM) it was 5.94±0.09; in assay [1] (effector ATPγS 50 μM) it was 6.33±0.08. In addition, the “effect of cdG on ATPase activity” value with VcMshE is “only to a very limited extent”. Further, the “binding detected by ITC” value at PilBΔN (5.3 μM PilBΔN, Supplementary Figure S4C) is recorded as “Nor was there any detectable binding”. In addition, the “effect on ATPase activity, kinetic assay” value in assay [2] (cdG 0, 2 or 200 μM, ATP 0.5 and 1.0 mM, Supplementary Figure S5) is “not statistically significant; also recorded: did not affect”. For the same compound, in assay [2] (cdG at 0, 2 and 200 μM, data not shown), the “effect on ATPase activity, endpoint assay” value is “no difference”.

In turn, “PilBΔN (truncated CtPilB without the first 139 residues) (from UniProt A0ABV9NNI3 140-574) (domain or fragment)” came in with a stoichiometry N in assay [3] of 6.
